Diaphorase inh: diaphorase inhibition or chemical oxidation counter-screen. 190,000 tested, 0.69% active. inhibition, % at 20 µM. AID 1217. diaphorase resazurin-to-resorufin fluorescence, NADH, 16 min; bacterial (C. kluyveri) enzyme, not human;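 active means primary screen inhibition at 20 µM above a set limit, cut at about 50% in these data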;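 further: plate controls were DMSO with full reaction for no effect and wells lacking NADH for full effect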
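Test system: Clostridium kluyveri diaphorase enzyme / Quantity: diaphorase at 0.14 U/mL in enzyme working solution / Incubation: 16-min room-temperature incubation before reading / Benchmarks: NADH-free wells as positive control, DMSO-only neutral wells / Signal: resorufin fluorescence 544/590 nm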
G6PDH CS: L. mesenteroides G6PDH inhibition counter-screen. Purified L. mesenteroides G6PDH, diaphorase/resazurin coupled fluorescence, 45 min. inhibition, % at 5 µM. 200,000 tested, 0.12% active. AID 1020
Lmaj promast: Leishmania major promastigote growth inhibition | 200,000 tested, 9% active | Leishmania major promastigotes, resazurin fluorescence viability | inhibition, % at 10 µM;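 further: promastigotes grown with compound for 44 hours at 28 °C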
DTT redox prof: compounds producing H2O2 with reducing agent – biochemical, NIH compound library profiling, artefact control for MLSCN library redox annotation, primary screen | DTT-dependent redox cycling H2O2, phenol red/HRP absorbance; 100% = 100 µM peroxide control, 0% = buffer | activation, % at 10 µM | 200,000 tested, 0.03% active | AID 878;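 active means activation of at least 50% relative to the plate's high and low controls in the primary single-dose screen; inactive means activation below 50%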;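 further: compound incubated with DTT at 0.8 mM final as the reducing agent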
PfGluPho inh: PfG6PD (Plasmodium falciparum) enzyme inhibition; PfGluPho enzyme, NADPH resazurin-diaphorase fluorescence; inhibition, % at 20 µM; 350,000 tested, 0.78% active;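 active means inhibition reaching at least a set limit at 20 µM in the primary screen, cut at about 59% in these data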;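 further: 0% = DMSO wells with substrate and 100% = DMSO wells lacking glucose-6-phosphate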
Diaph act CS: diaphorase activation or chemical reduction counter-screen; Diaphorase/resazurin coupled assay, resorufin fluorescence, 16 min; active compounds read high; 1 = vehicle wells, 0 = NADH-free wells; activation factor at 20 µM; 190,000 tested, 0.005% active;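 active means diaphorase activity raised at least twofold by the compound at 20 µM; inactive means activation factor below 2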
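System – purified diaphorase enzyme from Clostridium kluyveri · Input – enzyme 0.07 U/mL final · Also added – final NADH 0.114 mM, resazurin 0.1 mM · Measured by – fluorescence of resorufin, 544 nm excitation, 590 nm emission · Timing – 16 min enzyme reaction, ambient temperature · Measure – resorufin increase flagging diaphorase activators or reducers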
Numbers without * were called inactive; / = not tested or not shown. Shown is part of a subset that was picked to be rich in hits. Unless noted, no stated cut-off is given here; in the data, active means inhibition above about 50%; inactive means the rest.

SMILES | Diaphorase inh | G6PDH CS | Lmaj promast | DTT redox prof | PfGluPho inh | Diaph act CS
CCC1(C)CC(CCNS(=O)(=O)c2ccc(C)cc2)(c2ccc(C)cc2)CCO1 (centres undefined) | 17 | 3 | 52* | 0 | 14 | 0.8
COc1ccccc1NS(=O)(=O)c1cccc(NC(=O)c2ccc3ccccc3n2)c1 | 30 | -64 | 43 | 0 | 3 | 0.7
CC1CCN(S(=O)(=O)c2cc([N+](=O)[O-])ccc2Cl)CC1 | 18 | 18 | 55* | 0 | -13 | 0.8
Cn1nnnc1SCCNCc1ccccc1OCc1ccccc1 | 0 | -2 | 6 | 0 | 4 | 1
Cc1cc2n(n1)C(c1cn(-c3ccccc3)nc1C)Nc1c(C)cccc1-2 (centres undefined) | 10 | -4 | 29 | 2 | -19 | 0.9
COc1ccc(S(=O)(=O)N(C)C[C@H]2Oc3ccc(NC(=O)C4CC4)cc3C(=O)N([C@H](C)CO)C[C@@H]2C)cc1 | / | / | / | / | -7 | /
Cc1[nH]nc2c1C(c1ccc(F)cc1)C(C#N)=C(N)O2 (centres undefined) | 8 | 13 | 33 | -1 | -5 | 0.9
Cc1cccc(OCC(=O)Nc2ccc3c(c2)OCO3)c1C | 8 | 2 | 73* | 1 | 12 | 0.9
CCOC(=O)N1CCN(S(=O)(=O)c2ccc(C(=O)NNc3nc4c(C)cccc4s3)cc2)CC1 | 26 | 17 | 1 | 0 | 13 | 0.7
O=[N+]([O-])c1ccc(N/N=C2/CCCCC2c2ccccn2)cc1 (centres undefined) | 23 | -17 | 98* | 0 | 39 | 0.8
COc1cccc(-c2nnc3n2N=C(c2cc(OC)ccc2OC)CS3)c1 | 21 | 6 | 27 | -4 | 10 | 0.8
Cc1cc(Cl)cc(C)c1OCCCCn1ccnc1 | 11 | 2 | 100* | -2 | 4 | 0.9
COc1ccc(NC(=O)COC(=O)c2cc(SC)ccc2Cl)c(OC)c1 | 1 | 13 | -4 | 0 | -14 | 1
COc1cc(C)c(NC(c2ccccc2)c2ccccc2)cc1OC | 0 | 4 | 91* | -1 | -1 | 1
CC(OC(=O)C1CCN(S(=O)(=O)c2ccc(Cl)cc2)CC1)C(=O)NC1CCCCC1C (centres undefined) | / | / | / | / | -10 | /
CCN1CCN(Cc2cccc(Oc3ccc(Cl)cc3)c2)CC1 | -2 | 4 | 96* | 0 | 3 | 1
COC(=O)N/N=C/c1ccc(OC(=O)c2ccco2)c(OC)c1 | / | / | / | / | 3 | /
COc1ccc(CNC(=O)c2c(C)oc3c2C(=O)c2ccccc2C3=O)cc1 | 11 | 62* | 31 | 1 | 31 | 0.9
CCN(CC(=O)NCc1cccs1)C(=O)CCc1c[nH]c2ccccc12 | 12 | 1 | -2 | -1 | 6 | 0.9
COc1ccc(Br)cc1CN1CCCCCC1 | / | / | / | / | 1 | /
Cc1ccc(C)c2c3c([nH]c12)-c1nonc1CC3 | 21 | 2 | -4 | 1 | 12 | 0.8
Cc1ccc(-n2c(SCC(=O)NCCN3C(=O)CSC3=O)nnc2-c2ccccc2)cc1 | 13 | 16 | 62* | 0 | -11 | 0.9
COc1ccccc1NS(=O)(=O)c1cc(NC(=O)c2sccc2C)ccc1N1CCCC1 | 18 | 10 | 64* | -1 | 49 | 0.8
OC1(c2ccc3ccccc3c2)CCN(Cc2ccccc2)C1 (centres undefined) | -6 | 5 | 94* | 0 | 7 | 1.1
O=C(N/N=C/c1cc2c(cc1Br)OCO2)c1ccccn1 | / | / | / | / | 9 | /
SMILES | Diaphorase inh | G6PDH CS | Lmaj promast | DTT redox prof | PfGluPho inh | Diaph act CS
On1c2c(c3c4nonc4ccc31)CCCC2 | 56* | 47 | -7 | -1 | / | 0.4
CCOc1ccc(C2=C(C=Nc3c(C)n(C)n(-c4ccccc4)c3=O)C(c3ccc(F)cc3)c3ccccc3O2)cc1 (centres undefined) | 20 | 5 | 57* | 0 | 6 | 0.8
Cc1ccc2nc(/C(C#N)=C/c3ccc(-c4ccccc4C(=O)O)o3)[nH]c2c1 | / | / | / | / | 4 | /
CCn1c2ccccc2c2cc(NC(=O)CSc3nnc(-c4ccccc4)o3)ccc21 | 22 | -2 | 85* | 0 | -12 | 0.8
Cc1ccsc1C(C(=O)NC1CCCCC1)N(C(=O)c1csnn1)C1CC1 (centres undefined) | 11 | 3 | 32 | 2 | -4 | 0.9
C=CCNC(=O)CSc1nnc(C(CC)N(C)C)n1C1CCCCC1 (centres undefined) | / | / | / | / | 2 | /
N#Cc1ccc(NC(=O)Nc2ccc(Cl)cc2)cc1 | 8 | -28 | 28 | 0 | 18 | 0.9
CCOC(=O)c1sc2nc(CSc3ccccc3)nc(NCCN(C)C)c2c1C | -20 | -10 | 93* | -1 | 23 | 1.2
O=C(NNc1c(Cl)cc(Cl)cc1Cl)c1cccc([N+](=O)[O-])c1 | 12 | 8 | 79* | 0 | 1 | 0.9
Cc1ccc(S(=O)(=O)N2CCCc3ccccc32)cc1 | / | / | / | / | 44 | /
Cc1nn(-c2ccccc2)c(C)c1/C=N/n1c(-c2ccncc2)n[nH]c1=S | 80* | 1 | 1 | 0 | 37 | 0.2
CCOc1ccc(/C=C(\C#N)C(=O)NCC2CCCO2)cc1OCC (centres undefined) | 4 | 6 | 64* | 0 | 5 | 1
Cc1ccc2cc(CN(CCCN3CCOCC3)C(c3nnnn3Cc3ccco3)C(C)C)c(=O)[nH]c2c1C (centres undefined) | / | / | 67* | 0 | 12 | /
CSc1ccccc1C(=O)C1CCCN(Cc2cnn(-c3ccccc3)c2)C1 (centres undefined) | 21 | 15 | 73* | 0 | -4 | 0.8
O=C(CNCC1CCCCC1)Nc1cccc(S(=O)(=O)N2CCOCC2)c1 | 20 | 5 | 79* | 0 | -21 | 0.8
CCOC(=O)c1c(-c2ccc(C)o2)csc1NC(=O)CN1CCOCC1 | 7 | 3 | 89* | 0 | 1 | 0.9
Cc1ccc(Nc2c(-c3ccc(C)o3)nc3cnccn23)cc1 | 29 | 8 | 11 | -1 | 69* | 0.7
CC(C)(C)C(=O)Cn1c(=N)n(Cc2ccccc2)c2ccccc21 | 27 | 4 | 58* | -1 | -1 | 0.7
Cc1cccc(CN(CC(=O)N/N=C/c2cccs2)S(=O)(=O)c2ccc(Cl)cc2)c1 | 23 | 10 | 93* | 2 | 37 | 0.8
O=C(c1ccccc1)N1CC(COc2ccccc2)OC(c2cccnc2)O1 (centres undefined) | 3 | 3 | 54* | 0 | -9 | 1
CC1=NN(c2ccccc2)C(=O)/C1=C\C=C1/N(C)c2ccccc2C1(C)C | 15 | -22 | 33 | 1 | 31 | 0.9
OCCNc1nc2ccccc2nc1NCCO | / | / | / | / | 20 | /
CCOc1ccc(NC2OCC(O)C(O)C2O)c([N+](=O)[O-])c1 (centres undefined) | 12 | 7 | 6 | 0 | -9 | 0.9
Cc1c(NC(=O)COC(=O)c2cc3c4ccccc4n(C)c3s2)c(=O)n(-c2ccccc2)n1C | 21 | 3 | 96* | -1 | 4 | 0.8

Screens from PubChem.
